Screening data as filed in PubChem.
MEKK3 PB1 HTS: MEKK3-MEK5 PB1 interaction, increase or decrease; Q99759; bead-based flow cytometry, Alexa488-MEK5 binding to MEKK3; actives lie on both sides; 0 = blocked by unlabeled MEK5, 100 = vehicle; binding response (% of control), % at 10 µM; 290,000 compounds, 1.4% hits;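 active = binding response more than 3 SD above or below the average of its plate-row segment, actives on both sides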;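 note: Alexa488 bead fluorescence after subtracting the streptavidin-only scavenger bead signal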
Rce1 inh: blocks yeast Ras-converting enzyme; yeast membranes, quenched prenylated peptide cleavage fluorescence; Q03530; calls only; 290,000 compounds, 0.27% hits;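 active = fall in fluorescence gain of 50% or more versus controls, with final raw signal at or below 3038400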;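 note: plate controls were neutral control wells for no effect and wells lacking membranes for full effect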
Target sequence (Q03530 whole entry, looked up): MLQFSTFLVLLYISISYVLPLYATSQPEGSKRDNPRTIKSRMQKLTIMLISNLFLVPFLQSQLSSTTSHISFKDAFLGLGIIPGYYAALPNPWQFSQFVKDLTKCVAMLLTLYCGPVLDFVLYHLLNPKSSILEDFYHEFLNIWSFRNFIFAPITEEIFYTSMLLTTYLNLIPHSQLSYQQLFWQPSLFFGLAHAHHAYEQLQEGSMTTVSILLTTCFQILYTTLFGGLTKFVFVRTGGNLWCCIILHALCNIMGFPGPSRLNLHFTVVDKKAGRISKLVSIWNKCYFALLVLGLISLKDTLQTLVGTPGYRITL
T cell HTS: T cell immune modulation candidate; 330,000 compounds, 0.068% hits; 2C CD8+ T cell-vesicle binding, flow cytometry; hits give low values; response (vesicle binding), % at 7 µM;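 active = response, share of CD8 T cells binding vesicles, and their 90th percentile fluorescence all below set limits, cut at about 80% in these data, passing the limit was not always enough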;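 note: values below 100% mean blocked vesicle binding to the CD8+ T cells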
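material = purified 2C TCR transgenic mouse naive CD8+ T cells | controls = Unloaded micro-vesicles (low), QL9 vesicles with 0.7% DMSO (high) | detection = cytometric PE anti-B7-1 and Alexa647 anti-CD8 signals after 1% paraformaldehyde fixation | incubation = binding step 1.5 h, 37 °C, antibody labelling 20 min, ice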
UCH37 inh: inhibitors of human deubiquitinating enzyme UCH37. AID 588478. Q9Y5K5. 330,000 compounds, 0.33% hits. purified proteasome/UCH37, Ub-AMC cleavage fluorescence. inhibition, % (no concentration beside the values);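 active = mean inhibition over replicate wells above about 20%, limit read from the data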;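 note: 0% = compound-free wells with enzyme and 100% = wells lacking proteasome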
Target sequence (Q9Y5K5 whole entry, looked up): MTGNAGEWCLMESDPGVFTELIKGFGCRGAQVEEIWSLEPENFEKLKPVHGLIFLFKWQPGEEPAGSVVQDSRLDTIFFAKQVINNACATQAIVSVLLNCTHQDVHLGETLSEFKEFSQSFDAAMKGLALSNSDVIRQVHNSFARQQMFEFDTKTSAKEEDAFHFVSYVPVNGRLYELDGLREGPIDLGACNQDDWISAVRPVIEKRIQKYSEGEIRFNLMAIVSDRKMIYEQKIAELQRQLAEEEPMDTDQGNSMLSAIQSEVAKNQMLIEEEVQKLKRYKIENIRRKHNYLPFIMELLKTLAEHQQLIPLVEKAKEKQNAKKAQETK
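Schedule: 30 min plus 25 min, room temperature / Material: human UCH37 within purified proteasomes / Technique: AMC fluorescence intensity at 355/460 nm / Buffer or medium: pH 7.4 Tris-HCl (50 mM) with ovalbumin, ATP-MgCl2, DTT / Controls: wells without proteasome as full block, compound-free enzyme plus substrate as uninhibited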
MEKK2 WT-MEK5: raises or lowers MEK5 binding to wildtype human MEKK2 PB1 domain; Q9Y2U5; 290,000 compounds, 1.1% hits; AID 1531; binding response (% of control), % at 10 µM; bead flow cytometry, Alexa488-MEK5 binding to MEKK2 WT; actives lie on both sides; in the data active = binding response below about 67% or above about 130%
MEKK2 mut-MEK5: signal of MEK5 binding to mutant human MEKK2 PB1 domain; bead flow cytometry, Alexa488-MEK5 binding to MEKK2 mutant; percent response, % at 10 µM; 290,000 compounds, 0.35% hits; AID 1530; in the data active = percent response above about 24%, passing the limit was not always enough
MEKK2wt confirm: raises or lowers MEK5 binding to wildtype human MEKK2, retest. bead flow cytometry, Alexa488-MEK5 binding to MEKK2 WT; actives lie on both sides. shares compounds with MEKK3 PB1 HTS. binding response (% of control), % at 10 µM. 5,900 compounds, 2.4% hits; in the data active = binding response below about 16% or above about 210%; inactive = in between
MEKK2mut confirm: signal of MEK5 binding to mutant human MEKK2, retest; bead flow cytometry, Alexa488-MEK5 binding to MEKK2 mutant; shares compounds with MEKK3 PB1 HTS; 5,900 compounds, 2% hits; AID 1893; percent response, % at 10 µM; in the data active = percent response mostly above about 71%, no sharp cut-off; inactive = mostly below about 38%;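 note: higher means compound restores mutant binding toward wildtype level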
MEKK3-MEK5 inh: confirmation of inhibitors of MEK5 binding to human MEKK3. shares compounds with MEKK3 PB1 HTS. binding response (% of control), % at 10 µM. bead flow cytometry, Alexa488-MEK5 binding to MEKK3; hits give low values. 5,900 compounds, 1.8% hits. AID 1894;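 active = binding response below 72% of control, or above a set upper limit, though filed actives all read lower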;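 note: 100% = DMSO only wells and 0% = binding blocked by excess unlabeled MEK5; lower values mean stronger disruption of MEK5 binding to MEKK3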
An asterisk follows results filed as active; i = inactive; · = no result shown; ! = not confirmed by another sample; [ ] = another dose, or the depositor's remark. This is a sample that favours compounds with a hit; in the whole collection about 2.5% have one here.

SMILES	MEKK3 PB1 HTS	Rce1 inh	T cell HTS	UCH37 inh	MEKK2 WT-MEK5	MEKK2 mut-MEK5	MEKK2wt confirm	MEKK2mut confirm	MEKK3-MEK5 inh
CN1CCN(C(=NO)c2nonc2N)CC1	·	·	·	1	·	·	·	·	·
CSc1nc2ccccc2n1CC(=O)Nc1ccccc1	92	i	218	-2	97	-2	·	·	·
COc1cc(C=NNC(=O)Cc2ccccc2)ccc1Oc1ccc([N+](=O)[O-])cc1[N+](=O)[O-]	·	·	·	5	·	·	·	·	·
c1ccc(CN2CCN(c3nc(NCc4ccco4)c4ccccc4n3)CC2)cc1	112	i	302	-40	168*	29	167	46	111
Oc1ccc(O)c(-c2cnns2)c1	132*	i	494	2	105	0	111	6	107
CC(C)Oc1ccc(CNC(=S)NN=Cc2ccc([N+](=O)[O-])cc2)cc1	·	·	·	2	·	·	·	·	·
CN(N=Cc1ccncc1)C1=NCCN1	·	·	·	5	·	·	·	·	·
CCN(CC)C(=O)C(=O)Nc1ccc(F)c(Cl)c1	75*[inhibitor]	i	244	1	88	-7	103	-1	102
Cn1nc(-c2ccc(C(=O)Nc3cccc(Cl)c3)cc2)c2ccccc2c1=O	34*[inhibitor]	i	268	0	1.0*[inhibitor]	-26	87	-1	92
OCC(O)C=NNc1nc2ccccc2s1 (stereo not drawn)	·	·	·	6	·	·	·	·	·
O=C(CNc1ccccc1)N/N=C/c1ccc2c(c1)OCO2	135*	i	407	·	104	-1	105	5	103
COc1ccc2nc3cc(Cl)ccc3c(Nc3cc(CN4CCCC4)c(O)c(CN4CCCC4)c3)c2n1	97	i	562	2	138*	22	138	26	96
C=C(C)CN=c1scc(C)n1/N=C/c1ccco1	77*[inhibitor]	i	199	·	85	-9	73	-11	73
CCOC(=O)C1=C(CCc2ccccc2)NC(=O)NC1c1cccc([N+](=O)[O-])c1 (stereo not drawn)	101	i	322	5	89	-9	·	·	·
COc1cccc(N2C(=O)Nc3ccccc3C2(O)C(=O)NCc2ccc3c(c2)OCO3)c1 (stereo not drawn)	123*	·	241	4	127	10	105	1	102
CC1CCCC(=NNC(=O)Nc2ccccc2)C1 (stereo not drawn)	·	·	·	7	·	·	·	·	·
Cc1nc(Nc2cnc(/C=C/c3cc(C(=O)Nc4cccc(C(F)(F)F)c4)ccc3C)cn2)cc(N2CCNCC2)n1	47*[inhibitor]	i	171	-25	136	10	128	15	43*
CCN(CC)CCCN(C(=O)c1cccs1)c1nc(-c2ccc(OC)cc2)cs1	97	i	213	4	143*	2	116	13	104
CS(=O)(=O)N(CC(=O)NN=Cc1cccc2c1OCCO2)c1ccccc1Br	·	·	·	2	·	·	·	·	·
CC1CCN(c2ccc(C=NNc3nncn3N)cc2[N+](=O)[O-])CC1	·	·	·	13	·	·	·	·	·
COc1ccc(CCN2CCCC(CN(C)Cc3cc(Cl)c(O)c(OC)c3)C2)cc1 (stereo not drawn)	112	i	208	5	135*	25*	132	24	107
O=C(CCC(=O)Nc1ccc(F)cc1)NN=Cc1ccc(O)cc1	·	·	·	2	·	·	·	·	·
O=C(NCc1ccc2c(c1)OCO2)C(C(=O)c1ccccc1)n1cc(Cl)ccc1=O (stereo not drawn)	132*	i	137	2	106	1	101	-3	102
CCN=C1S/C(=C\c2cn(CC)c3ccccc23)C(=O)N1CC	93	i	230	5	100	-2	·	·	·
COc1ccc(NC(=O)Nc2cc3oc4ccccc4c3cc2OC)cc1	·	i	61	-34	·	·	·	·	·
SMILES	MEKK3 PB1 HTS	Rce1 inh	T cell HTS	UCH37 inh	MEKK2 WT-MEK5	MEKK2 mut-MEK5	MEKK2wt confirm	MEKK2mut confirm	MEKK3-MEK5 inh
COc1ccc(CCN2C(=O)C(Oc3ccccc3C)C2c2ccc3c(c2)OCO3)cc1 (stereo not drawn)	156*	i	261	4	109	1	93	-10	98
CCOc1ccc(C2C(C(=O)Nc3ccccc3)=C(C)N=c3s/c(=C/c4cccc(OCC(=O)O)c4)c(=O)n32)cc1 (stereo not drawn)	94	i	620	·	82	-10	·	·	·
COCCCNC(=O)c1ccc2c(=O)n(Cc3ccc(Cl)cc3)c(=S)[nH]c2c1	105	i	543	1	103	3	·	·	·
N/C(=N\N=Cc1ccc2c(c1)OCO2)NN=Cc1ccc2c(c1)OCO2	·	·	·	-12	·	·	·	·	·
COc1ccc(C(=O)N(CC2CCCO2)C(C(=O)NC2CCCC2)c2ccc(Cl)cc2)cc1OC (stereo not drawn)	103	i	378	2	99	1	·	·	·
CC(=O)NN=Cc1cc(C(C)(C)C)cc(C=NNC(C)=O)c1O	·	·	·	-1	·	·	·	·	·
CCNc1nc(Oc2ccc(C(=O)OCC)cc2)nc(N2CCOCC2)n1	135*	i	111	1	117	1	98	-1	101
O=C1C2C(C(=O)N1N=Cc1cc([N+](=O)[O-])ccc1O)C1C=CC2C12CC2 (stereo not drawn)	·	·	·	12	·	·	·	·	·
Cc1ccc(NC(=O)COc2ccccc2CNC(C)(C)CC(C)(C)C)cc1	105	i	296	1	141*	16	137	17	105
CCN(CC)c1ccc(/C=C(\C#N)C(=O)c2ccc(Br)cc2)cc1	123	i	507	13	148*	153*	49	-48	85
CCCc1nn(C)c(C(=O)Nc2cccc3ccccc23)c1Cl	131*	i	108	1	107	1	105	0	109
O=C(CCC(=O)Nc1ccc(Br)cc1)NN=Cc1cc([N+](=O)[O-])ccc1O	·	·	·	4	·	·	·	·	·
COc1ccccc1C(=O)NN=C(C)c1ccc(NC(=O)C2CC2)cc1	·	·	·	-22	·	·	·	·	·
O=C(COc1ccccc1)NCc1nnc2c3ccccc3c(-c3ccccc3)nn12	149*	i	334	-2	108	0	107	6	105
COc1ccc(C=NNC(=O)c2nnn(-c3nonc3N)c2-c2cccs2)c(OC)c1	·	·	·	-97	·	·	·	·	·
CC(CC(=O)NCc1ccco1)=NNC(=O)c1ccc([N+](=O)[O-])cc1Cl	·	·	·	4	·	·	·	·	·
COc1cc(O)c(C(CC(=O)N2CCN(c3ccccc3)CC2)c2ccc(N(C)C)cc2)c(OC)c1 (stereo not drawn)	85	i	159	3	134	4	·	·	·
COC(=O)c1cc(N=Nc2c(C)[nH]c3ccccc23)cc(C(=O)OC)c1	95	i	97	4	95	-15	·	·	·
NS(=O)(=O)c1ccc(CCNC(c2ccccc2)c2ccccc2)cc1	99	i	278	2	95	-4	·	·	·
CCN(CC)CCOc1ccc2c(c1)C(=NO)c1cc(OCCN(CC)CC)ccc1-2	100	i	686	3	117	3	·	·	·
COc1ccc(C)cc1Nc1n[n+](C)c(-c2c3ccccc3cc3ccccc23)s1	100	i	772	0	87	0	·	·	·
CCN(CC)c1ccc(-n2c(O)c(C=C3N=c4ccccc4=N3)sc2=S)cc1	153*	i	288	11	99	0	97	5	105
